Screening data deposited in PubChem by Johns Hopkins Ion Channel Center.
KCNK9 inh – inhibitors of human KCNK9 two-pore domain potassium channel | Q9NPC2 | HEK293 KCNK9, FluxOR thallium flux fluorescence; stronger effect = lower value | B-score at 10 µM | hit rate 1.2% among 310,000 | AID 488922;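 active means ratio B-score over 3 SD below the library mean, with starting fluorescence within 5 SD of its mean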;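 further: negative B-score means less thallium flux so channel inhibition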
Kir21 block – Kir2.1 (mouse) channel inhibition | P35561 | HEK293-Kir2.1, FluxOR thallium flux fluorescence; stronger effect = lower value | B-score at 10 µM | hit rate 0.85% among 310,000 | AID 1672;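 active means fluorescence ratio B-score at or below minus 3 SD of library scores, with starting-brightness B-score within 2 SD, cut at about -4.2 in these data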;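 further: channel flux triggered by added potassium and thallium sulfate stimulus; B-score of peak minus minimum fluorescence over baseline after thallium stimulus; more negative B-score means stronger Kir2.1 block with less thallium influx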
hERG protect – compounds protecting human hERG from proarrhythmic drug block; activation (rescue from dofetilide block), less the hit threshold, % at 10 µM; CHO-hERG, FluxOR thallium flux, dofetilide IC70 present; hit rate 0.51% among 310,000; Q12809; AID 1511;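 active means activation above the mean of controls blocked by dofetilide plus 5 SD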;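 further: thallium influx through hERG after potassium depolarization seen as dye fluorescence rise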
KCNQ1 block – inhibitors of human KCNQ1 potassium channel | CHO-K1 KCNQ1, FluxOR thallium flux fluorescence; stronger effect = higher value | B-score at 10 µM | hit rate 1.3% among 310,000 | AID 2642;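 active means compounds whose thallium flux B-score, printed positive for inhibition, exceeds three library SD while starting fluorescence stays within three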;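 further: channel opened by potassium depolarization with thallium stimulus after 20 min compound exposure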
KCNQ1 act – potentiates or activates the human KCNQ1 potassium channel; P51787; CHO-K1 KCNQ1, thallium flux FluxOR fluorescence; stronger effect = higher value; B-score at 10 µM; hit rate 0.35% among 310,000; AID 2648;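 active means fluorescence ratio B-score, a plate-corrected score, at least three library SD, with initial intensity B-score within 5 SD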
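Medium – assay buffer, equal DMSO in all wells · Material – CHO-K1 cell line with stable KCNQ1 potassium channel expression · Signal – kinetic FluxOR thallium fluorescence, 10-s 1-Hz baseline, 110-s post-stimulus read · Compound – single concentration per compound, DMSO matched to controls · Schedule – 37 °C overnight plating, 90-min dark dye load, 20-min compound pretreatment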
KCNK3 block – human KCNK3 channel inhibition, primary screen; CHO-KCNK3 thallium flux, FluxOR fluorescence; stronger effect = lower value; B-score at 10 µM; hit rate 0.84% among 340,000; AID 602410;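 active means B-score under library mean minus 4 SD, starting fluorescence ratio at most library mean plus 5 SD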;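 further: more negative B-score means stronger inhibition of thallium flux through KCNK3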
KCNK9 inh conf – confirmation of human KCNK9 potassium channel inhibitors | inhibition, % at 10 µM | hit rate 43% among 4,900 | AID 492992 | shares compounds with KCNK9 inh | HEK293 KCNK9 cells, FluxOR thallium flux fluorescence;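 active means thallium signal inhibited by more than 5 SD of the compound-free buffer control wells, on both duplicate plates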;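 further: 0% = assay buffer control wells without compound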
Kir21 sel – mouse Kir2.1 off-target activity of KCNK9 modulators; hit rate 4% among 4,900; inhibition, % at 10 µM; shares compounds with KCNK9 inh; Kir2.1 cells, FluxOR thallium flux fluorescence;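 active means thallium signal drop more than 5 SD beyond the mean of the no-compound control wells, seen in both duplicate plates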;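 further: signal is fluorescence rise after thallium addition divided by baseline fluorescence; plate controls were assay buffer only for no effect and full block by chlorpromazine control for full effect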
KCNK9 uninduced – non-induced cell nonspecific activity of KCNK9 modulators; shares compounds with KCNK9 inh; non-induced KCNK9-HEK293, FluxOR thallium flux; inhibition, % at 10 µM; hit rate 40% among 4,900; AID 492997;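 active means thallium signal drop beyond 5 SD of the untreated control mean, on both duplicate plates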;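 further: plate controls were buffer only IC0 wells for no effect and SID17386958 at its maximal inhibitory level for full effect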
* = called active by the depositor. Only some compounds are listed: those with a hit (about 3.7% of all), similar ones and a draw of the others.

What do the screens show for `NC[C@H](Cc1ccccc1)NCCCCC1CCCCC1`?
KCNK3 block: inactive

Results for COCCCNC(=O)C(C#N)c1nc2ccccc2nc1N1CCCC1 (stereo not drawn) ?
KCNK9 inh: inactive; Kir21 block: 0.61; hERG protect: -9.3; KCNQ1 block: inactive; KCNQ1 act: inactive; KCNK3 block: inactive

What do the screens show for `Cc1ccc(NC2C(=O)NC(=O)NC2=O)cc1`?
KCNK3 block: inactive

Results for Nc1cc(N)nc(SCC(=O)NCc2ccc3c(c2)OCO3)n1 ?
KCNK3 block: inactive

How did CCC(C(=O)Nc1ccccc1)c1ccccc1 (stereo not drawn) do in these assays?
KCNK9 inh: inactive; Kir21 block: -0.73; hERG protect: -7.9; KCNQ1 block: inactive; KCNQ1 act: inactive; KCNK3 block: inactive

How did Cn1c(SCc2cccc([N+](=O)[O-])c2)nc2ccccc2c1=O do in these assays?
KCNK3 block: inactive

How did O=C(CCc1nc2ccccc2c(=O)[nH]1)Nc1cc(C(F)(F)F)ccc1N1CCCC1 do in these assays?
KCNK3 block: inactive

How did COc1ccc(C2=NS(=O)(=O)N(C)C(C(=O)Nc3ccc(C)cc3)=C2)cc1 do in these assays?
KCNK9 inh: inactive; Kir21 block: 0.2; hERG protect: -8.6; KCNQ1 block: inactive; KCNQ1 act: inactive; KCNK3 block: inactive

Results for Cc1cccc(C)c1NC(=O)Cn1cc(C=O)c2ccccc21 ?
KCNK9 inh: inactive; Kir21 block: 0.07; hERG protect: -6.9; KCNQ1 block: inactive; KCNQ1 act: inactive; KCNK3 block: inactive

How did O=C1OC(c2ccccc2)(c2cc(Br)c(O)c(Br)c2)c2ccccc21 (stereo not drawn) do in these assays?
KCNK3 block: inactive

How did Cc1ccc(CN2CC(C(=O)NNC(=O)c3ccc(F)cc3)CC2=O)cc1 (stereo not drawn) do in these assays?
KCNK3 block: inactive

Results for CCn1c(NC(=O)c2ccccc2F)c(-c2cccs2)c(=O)c2ccccc21 ?
KCNK9 inh: inactive; Kir21 block: -0.78; hERG protect: -10.4; KCNQ1 block: inactive; KCNQ1 act: inactive; KCNK3 block: inactive

What do the screens show for `Cc1cc(-c2nnc(SCC(=O)Nc3nccs3)o2)no1`?
KCNK9 inh: inactive; Kir21 block: -1.2; hERG protect: -6.3; KCNQ1 block: inactive; KCNQ1 act: inactive; KCNK3 block: inactive

What do the screens show for `CC(=O)c1cccc(S(=O)(=O)N2CCC(C(=O)Oc3ccc(-c4nnco4)cc3)CC2)c1`?
KCNK3 block: inactive

How did CC(=O)Nc1ccc(NCc2ccc(C)s2)cc1 do in these assays?
KCNK9 inh: inactive; Kir21 block: 0.55; hERG protect: -4.7; KCNQ1 block: inactive; KCNQ1 act: inactive; KCNK3 block: inactive

Results for Cc1cc(-c2ccccc2)c2c3c(c(-c4ccccc4)n2n1)c(=O)n(C)c(=O)n3C ?
KCNK9 inh: -8.76*; Kir21 block: -0.25; hERG protect: -6.3; KCNQ1 block: inactive; KCNQ1 act: inactive; KCNK3 block: inactive; KCNK9 inh conf: inactive; Kir21 sel: inactive; KCNK9 uninduced: 36.5%*

How did COc1cc2cc(CN(Cc3cccs3)C(=S)Nc3ccc(C)cc3)c(=O)[nH]c2cc1OC do in these assays?
KCNK9 inh: inactive; Kir21 block: 1.67; hERG protect: -12.8; KCNQ1 block: inactive; KCNQ1 act: inactive; KCNK3 block: inactive

How did CCc1ccc(N2CC(C(=O)OCC(=O)Nc3ccc(C(C)=O)cc3)CC2=O)cc1 (stereo not drawn) do in these assays?
KCNK3 block: inactive

Results for C=C(C)COc1ccc(-c2nc(N)ncc2Oc2ccc(OC)cc2)c(O)c1 ?
KCNK9 inh: inactive; Kir21 block: -0.31; hERG protect: -13.1; KCNQ1 block: inactive; KCNQ1 act: inactive; KCNK3 block: inactive

Results for COc1cccc(-n2cc(CN(C)Cc3nc(Cc4cccc(F)c4)no3)cn2)c1 ?
KCNK9 inh: inactive; Kir21 block: -0.38; hERG protect: -18.6; KCNQ1 block: inactive; KCNQ1 act: inactive; KCNK3 block: inactive; KCNK9 inh conf: inactive; Kir21 sel: inactive; KCNK9 uninduced: inactive

What do the screens show for `CCN(C(=O)c1ccc2c(Cl)c3c(nc2c1)CCC3)c1ccc(C)c(C)c1`?
KCNK9 inh: inactive; Kir21 block: 0.52; hERG protect: -16.0; KCNQ1 block: inactive; KCNQ1 act: inactive; KCNK3 block: inactive; KCNK9 inh conf: inactive; Kir21 sel: inactive; KCNK9 uninduced: inactive

How did CCOC(=O)C1=C(C)N=C2SC(C)C(=O)N2C1c1ccc(OC(C)=O)c(OC)c1 (stereo not drawn) do in these assays?
KCNK9 inh: -14.5*; Kir21 block: -2.32; hERG protect: -7.2; KCNQ1 block: inactive; KCNQ1 act: inactive; KCNK3 block: inactive; KCNK9 inh conf: 63.0%*; Kir21 sel: inactive; KCNK9 uninduced: 33.5%*

Results for FC(F)(F)c1cccc(NC(=S)NNC(=S)Nc2cccc(C(F)(F)F)c2)c1 ?
KCNK9 inh: inactive; Kir21 block: 1.55; hERG protect: -2.0; KCNQ1 block: inactive; KCNQ1 act: inactive
